# Reference: PMC6959550 (Journal of medicinal chemistry, 2017)
# What was measured:
# TRPV1 [1] = molecular target: T1, TRPV1 (Homo sapiens, UniProt Q8NER1); assay: Time course of binding of 13 to human TRPV1 and its release
# In short: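 Membranes (~20 μg protein) from CHO cells expressing human TRPV1 were incubated with the tritiated test ligand in DPBS with 0.25 mg/mL BSA at 37 °C for varied times. Alternatively, after 60 min, 50 nM unlabeled reference vanilloid was added for varied times at 37 °C or at 0 °C after chilling. Workup: α1-acid glycoprotein (2 mg/mL stock), 10 min at 0 °C, pelleting, scintillation counting. Values relative to controls; triplicate means.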
# TRPV1 [2] = molecular target: T1, TRPV1; format: binding; settings: treated versus control
# TRPV1 [3] = molecular target: T1, TRPV1; assay: Activity type at TRPV1
# TRPV1 [4] = molecular target: T1, TRPV1; assay: Predicted improvement of specific to nonspecific binding from Kd/Ki and Log P; settings: from Log P values
# TRPV1 [5] = molecular target: T1, TRPV1; format: binding; settings: human versus rat TRPV1
# T1 sequence (Q8NER1 whole entry): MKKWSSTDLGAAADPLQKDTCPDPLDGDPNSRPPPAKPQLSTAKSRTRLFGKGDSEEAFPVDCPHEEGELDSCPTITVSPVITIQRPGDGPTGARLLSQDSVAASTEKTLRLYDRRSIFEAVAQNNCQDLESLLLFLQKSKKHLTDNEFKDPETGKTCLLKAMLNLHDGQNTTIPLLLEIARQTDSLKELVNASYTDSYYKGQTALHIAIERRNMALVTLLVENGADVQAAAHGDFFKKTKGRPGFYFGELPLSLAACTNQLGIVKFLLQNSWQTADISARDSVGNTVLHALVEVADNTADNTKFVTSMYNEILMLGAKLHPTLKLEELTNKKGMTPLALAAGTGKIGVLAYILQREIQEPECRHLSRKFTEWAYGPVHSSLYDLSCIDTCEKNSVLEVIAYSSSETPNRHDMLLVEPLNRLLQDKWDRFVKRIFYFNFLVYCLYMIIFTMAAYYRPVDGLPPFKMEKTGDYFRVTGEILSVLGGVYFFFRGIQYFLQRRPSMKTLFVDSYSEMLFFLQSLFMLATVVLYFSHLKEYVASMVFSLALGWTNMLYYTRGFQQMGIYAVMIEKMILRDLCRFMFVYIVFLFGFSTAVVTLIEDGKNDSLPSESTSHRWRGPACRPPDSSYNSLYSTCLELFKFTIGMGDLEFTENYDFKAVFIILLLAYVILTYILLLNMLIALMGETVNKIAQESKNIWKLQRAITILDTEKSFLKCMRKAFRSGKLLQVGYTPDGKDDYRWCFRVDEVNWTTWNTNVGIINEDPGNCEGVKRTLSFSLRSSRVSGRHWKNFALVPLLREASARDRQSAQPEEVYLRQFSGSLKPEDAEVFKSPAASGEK
"specific binding at 0 °C over the time for assay workup (TRPV1 [1]; 0 °C, after nonradioactive 1 (50 nM))",time by which specific binding was largely complete (TRPV1 [1]; 37 °C),"time for almost full release of specifically bound ligand (TRPV1 [1]; 37 °C, after nonradioactive 1 (50 nM))",change of affinity by PMA and cyclosporin A treatment (TRPV1 [2]),SMILES,activity (TRPV1 [3]),Improvement over 1 from the formula ((Kd RTX × 10^LogP RTX)/(Ki compound × 10^Log P compound)) (TRPV1 [4]),human TRPV1 less sensitive (weaker binding) than rat/rodent TRPV1 (TRPV1 [5])
stable,≤ 5 min,≤ 2 min,no appreciable change,"[3H]CC1([3H])CCN(c2nc(C(F)(F)F)ccc2CNC(=O)Nc2cccc3c2OCC(=O)N3)CC1 [compound 13, 1-((2-(4-(methyl-[^3H])piperidin-1-yl-4-[^3H])-6-(trifluoromethyl)pyridin-3-yl)methyl)-3-(3-oxo-3,4-dihydro-2H-benzo[b][1,4]oxazin-8-yl)urea]",,,
,,,,"CC(C)(C)c1ccc2c(c1)CC[C@H]2NC(=O)Nc1cccc2cnccc12 [A-778317, 1-((R)-5-tert-butyl-indan-1-yl)3-isoquinolin-5-yl-urea]",antagonist,,
,,,,"C=C(C)[C@]12C[C@@H](C)[C@@]34O[C@](Cc5ccccc5)(O[C@@H]1[C@@H]3C=C(COC(=O)Cc1ccc(O)c(OC)c1)C[C@]1(O)C(=O)C(C)=C[C@@H]41)O2 [compound 1, resiniferatoxin]",agonist,1 fold,approximately 20 fold
,,,,"CC1CCN(c2nc(C(F)(F)F)ccc2CNC(=O)Nc2cccc3c2OCC(=O)N3)CC1 [compound 12, 1-((2-(4-methylpiperidin-1-yl)-6-(trifluoromethyl)pyridin-3-yl)methyl)-3-(3-oxo-3,4-dihydro-2H-benzo[b][1,4]oxazin-8-yl)urea]",antagonist,45.6 fold,
